In brackets after ≈: the same amount, converted by molar mass.
Tests used:
Assay type in all cases: functional
[1] = system: Fusobacterium necrophorum; assay: Antibacterial activity against Fusobacterium necrophorum by CLSI agar dilution method
Bacteroides caccae [2] = assay: Antibacterial activity against beta-lactamase producing Bacteroides caccae by CLSI agar dilution method
Clostridium tertium [3] = assay: Antibacterial activity against beta-lactamase producing Clostridium tertium assessed as susceptible isolates by CLSI agar dilution method
Clostridium septicum [4] = assay: Antibacterial activity against beta-lactamase producing Clostridium septicum by CLSI agar dilution method in presence of Tazobactam
Procedure, shortened: (§1)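 CLSI agar dilution MICs for anaerobic blood isolates (nonduplicate) collected from bloodstream-infection patients at a Taiwanese tertiary hospital, January–December 2006. Isolates were spotted by Steers replicator onto supplemented Brucella blood agar and incubated anaerobically for 48 h at 35°C. MIC was the lowest drug concentration inhibiting growth. Each run included B. fragilis ATCC 25285, B. thetaiotaomicron ATCC 29741 and E. lentum ATCC 43055 as quality-control strains.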

Clostridium tertium [5] = assay: Antibacterial activity against beta-lactamase producing Clostridium tertium assessed as susceptible isolates by CLSI agar dilution method in presence of Tazobactam; procedure, shortened: as §1
[6] = system: Bacteroides thetaiotaomicron; assay: Antibacterial activity against beta-lactamase producing Bacteroides thetaiotaomicron assessed as susceptible isolates by CLSI agar dilution method in presence of Tazobactam
Procedure, shortened: (§2)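 Agar dilution per CLSI guidelines on nonduplicate anaerobic bloodstream isolates collected at NTUH, January to December 2006. Isolates were spotted by Steers replicator onto supplemented Brucella blood agar and incubated anaerobically for 48 h at 35°C. MIC was the lowest drug concentration that inhibited growth. B. fragilis ATCC 25285, B. thetaiotaomicron ATCC 29741 and E. lentum ATCC 43055 were run as QC in each run.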

Prevotella intermedia [7] = assay: Antibacterial activity against Prevotella intermedia assessed as resistant isolates by CLSI agar dilution method in presence of Tazobactam
Procedure, shortened: (§3)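 207 nonduplicate anaerobic blood isolates from patients with bloodstream infections at NTUH, collected January–December 2006. MICs were determined by agar dilution following CLSI guidelines. Inocula were applied with a Steers replicator onto supplemented Brucella blood agar and incubated 48 h at 35°C in an anaerobic chamber. MIC was the lowest concentration inhibiting growth. B. fragilis ATCC 25285, B. thetaiotaomicron ATCC 29741 and E. lentum ATCC 43055 served as controls in each run.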

[8] = system: Bacteroides thetaiotaomicron; assay: Antibacterial activity against beta-lactamase producing Bacteroides thetaiotaomicron by CLSI agar dilution method
Fusobacterium nucleatum [9] = assay: Antibacterial activity against Fusobacterium nucleatum by CLSI agar dilution method
Prevotella buccae = assay: Antibacterial activity against Prevotella buccae by CLSI agar dilution method in presence of Tazobactam; conditions: Segatella buccae; procedure, shortened: as §2
Fusobacterium varium [10] = assay: Antibacterial activity against Fusobacterium varium assessed as susceptible isolates by CLSI agar dilution method
Clostridium septicum [11] = assay: Antibacterial activity against beta-lactamase producing Clostridium septicum assessed as resistant isolates by CLSI agar dilution method
Fusobacterium nucleatum [12] = assay: Antibacterial activity against Fusobacterium nucleatum assessed as susceptible isolates by CLSI agar dilution method
Bacteroides caccae [13] = assay: Antibacterial activity against beta-lactamase producing Bacteroides caccae by CLSI agar dilution method in presence of Tazobactam; procedure, shortened: as §2
Prevotella bivia [14] = assay: Antibacterial activity against Prevotella bivia assessed as susceptible isolates by CLSI agar dilution method in presence of Tazobactam; procedure, shortened: as §2
Prevotella intermedia [15] = assay: Antibacterial activity against Prevotella intermedia assessed as resistant isolates by CLSI agar dilution method
Fusobacterium mortiferum [16] = assay: Antibacterial activity against Fusobacterium mortiferum assessed as susceptible isolates by CLSI agar dilution method in presence of Tazobactam; procedure, shortened: as §2
Bacteroides fragilis [17] = assay: Antibacterial activity against Bacteroides fragilis assessed as susceptible isolates by CLSI agar dilution method
Clostridium septicum [18] = assay: Antibacterial activity against beta-lactamase producing Clostridium septicum assessed as susceptible isolates by CLSI agar dilution method in presence of Tazobactam; procedure, shortened: as §1
[19] = system: Fusobacterium necrophorum; assay: Antibacterial activity against Fusobacterium necrophorum assessed as resistant isolates by CLSI agar dilution method in presence of Tazobactam; procedure, shortened: as §3
Bacteroides caccae [20] = assay: Antibacterial activity against beta-lactamase producing Bacteroides caccae assessed as susceptible isolates by CLSI agar dilution method in presence of Tazobactam; procedure, shortened: as §2
Phocaeicola vulgatus [21] = assay: Antibacterial activity against beta-lactamase producing Bacteroides vulgatus assessed as resistant isolates by CLSI agar dilution method in presence of Tazobactam; procedure, shortened: as §3
Prevotella intermedia [22] = assay: Antibacterial activity against Prevotella intermedia by CLSI agar dilution method in presence of Tazobactam; procedure, shortened: as §2
Fusobacterium mortiferum [23] = assay: Antibacterial activity against Fusobacterium mortiferum assessed as resistant isolates by CLSI agar dilution method
Bacteroides caccae [24] = assay: Antibacterial activity against beta-lactamase producing Bacteroides caccae assessed as susceptible isolates by CLSI agar dilution method
Fusobacterium nucleatum [25] = assay: Antibacterial activity against Fusobacterium nucleatum assessed as resistant isolates by CLSI agar dilution method in presence of clavulanate; procedure, shortened: as §3
Clostridium septicum [26] = assay: Antibacterial activity against beta-lactamase producing Clostridium septicum assessed as susceptible isolates by CLSI agar dilution method in presence of clavulanate; procedure, shortened: as §1
Finegoldia magna = assay: Antibacterial activity against beta-lactamase producing Finegoldia magna assessed as susceptible isolates by CLSI agar dilution method in presence of clavulanate; procedure, shortened: as §1
Prevotella intermedia [27] = assay: Antibacterial activity against Prevotella intermedia assessed as susceptible isolates by CLSI agar dilution method in presence of clavulanate; procedure, shortened: as §2
Bacteroides caccae [28] = assay: Antibacterial activity against beta-lactamase producing Bacteroides caccae assessed as susceptible isolates by CLSI agar dilution method in presence of clavulanate; procedure, shortened: as §2
Prevotella intermedia [29] = assay: Antibacterial activity against Prevotella intermedia assessed as resistant isolates by CLSI agar dilution method in presence of clavulanate; procedure, shortened: as §3
Fusobacterium varium [30] = assay: Antibacterial activity against Fusobacterium varium assessed as susceptible isolates by CLSI agar dilution method in presence of clavulanate; procedure, shortened: as §2
Prevotella bivia [31] = assay: Antibacterial activity against Prevotella bivia assessed as susceptible isolates by CLSI agar dilution method in presence of clavulanate; procedure, shortened: as §2
Bacteroides fragilis [32] = assay: Antibacterial activity against Bacteroides fragilis assessed as resistant isolates by CLSI agar dilution method in presence of clavulanate; procedure, shortened: as §3
Fusobacterium mortiferum [33] = assay: Antibacterial activity against Fusobacterium mortiferum assessed as susceptible isolates by CLSI agar dilution method in presence of clavulanate; procedure, shortened: as §2
Fusobacterium varium [34] = assay: Antibacterial activity against Fusobacterium varium assessed as resistant isolates by CLSI agar dilution method in presence of clavulanate; procedure, shortened: as §3
Phocaeicola vulgatus [35] = assay: Antibacterial activity against beta-lactamase producing Bacteroides vulgatus assessed as susceptible isolates by CLSI agar dilution method in presence of clavulanate; procedure, shortened: as §1
[36] = system: Peptostreptococcus anaerobius; assay: Antibacterial activity against beta-lactamase producing Peptostreptococcus anaerobius assessed as resistant isolates by CLSI agar dilution method in presence of clavulanate; procedure, shortened: as §3
[37] = system: Peptostreptococcus anaerobius; assay: Antibacterial activity against beta-lactamase producing Peptostreptococcus anaerobius assessed as susceptible isolates by CLSI agar dilution method in presence of clavulanate; procedure, shortened: as §1

CCN1CCN(C(=O)N[C@@H](C(=O)N[C@@H]2C(=O)N3[C@@H]2SC(C)(C)[C@@H]3C(=O)O)c2ccccc2)C(=O)C1=O [PIPERACILLIN]
MIC50 [1]: 2 mg/L (≈ 3.86 µM)
MIC90 [1]: 8 mg/L (≈ 15.5 µM)
MIC50 (Bacteroides caccae [2]): > 128 mg/L
MIC90 (Bacteroides caccae [2]): > 128 mg/L
Activity (Clostridium tertium [3]): 100%
MIC50 (Clostridium septicum [4]): 0.5 mg/L
MIC90 (Clostridium septicum [4]): 2 mg/L
Activity (Clostridium tertium [5]): 100%
Activity [6]: 93%
Activity (Prevotella intermedia [7]): 0%
MIC50 [8]: 32 mg/L (≈ 61.8 µM)
MIC90 [8]: > 128 mg/L
MIC50 (Fusobacterium nucleatum [9]): 2 mg/L (≈ 3.86 µM)
MIC90 (Fusobacterium nucleatum [9]): 8 mg/L (≈ 15.5 µM)
MIC (Prevotella buccae): 0.03 mg/L
MIC50 (Prevotella buccae): 0.03 mg/L
MIC90 (Prevotella buccae): 1 mg/L
Activity (Fusobacterium varium [10]): 90%
Activity (Clostridium septicum [11]): 0%
Activity (Fusobacterium nucleatum [12]): 90%
MIC50 (Bacteroides caccae [13]): 8 mg/L
MIC90 (Bacteroides caccae [13]): 16 mg/L
Activity (Prevotella bivia [14]): 100%
Activity (Prevotella intermedia [15]): 22%
Activity (Fusobacterium mortiferum [16]): 100%
Activity (Bacteroides fragilis [17]): 62%
Activity (Clostridium septicum [18]): 100%
Activity [19]: 0%
Activity (Bacteroides caccae [20]): 96%
Activity (Phocaeicola vulgatus [21]): 4%
MIC (Prevotella intermedia [22]): 0.03 mg/L
MIC50 (Prevotella intermedia [22]): 0.03 mg/L
MIC90 (Prevotella intermedia [22]): 1 mg/L
Activity (Fusobacterium mortiferum [23]): 10%
Activity (Bacteroides caccae [24]): 35%

CC1(C)S[C@@H]2[C@H](NC(=O)[C@H](N)c3ccc(O)cc3)C(=O)N2[C@H]1C(=O)O [AMOXICILLIN]
Activity (Fusobacterium nucleatum [25]): 7%
Activity (Clostridium septicum [26]): 96%
Activity (Finegoldia magna): 94%
Activity (Prevotella intermedia [27]): 81%
Activity (Bacteroides caccae [28]): 53%
Activity (Prevotella intermedia [29]): 6%
Activity (Fusobacterium varium [30]): 89%
Activity (Prevotella bivia [31]): 81%
Activity (Bacteroides fragilis [32]): 23%
Activity (Fusobacterium mortiferum [33]): 89%
Activity (Fusobacterium varium [34]): 7%
Activity (Phocaeicola vulgatus [35]): 53%
Activity [36]: 3%
Activity [37]: 94%

From ChEMBL document CHEMBL1671627, “Increasing trends in antimicrobial resistance among clinically important anaerobes and Bacteroides fragilis isolates causing nosocomial infections: emerging resistance to carbapenems” (2008)
